IEC-6 cytotox: kills IEC-6 intestinal cells in KLF5 counter-screen. hit rate 0.78% among 290,000. inhibition, % at 5 µM. IEC-6 cytotoxicity, luminescence viability. AID 1825;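 also: 0% = plate median of test compound wells and 100% = cytotoxic reference compound wells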
BaF3 parental: parental Ba/F3 viability inhibition as JAK2V617F counter-screen. inhibition, % at 5.6 µM. hit rate 1.1% among 220,000. CellTiter-Glo ATP luminescence;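 active = inhibition above a per-campaign cutoff, the mean inhibition of all tested compounds plus 3 SD, cut at about 27% in these data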;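 also: 0% = DMSO wells and 100% = JAK Inhibitor I control wells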
APP 5UTR inh: APP translation inhibition; inhibition, % at 2 µM; hit rate 0.82% among 190,000; SH-SY5Y APP 5'UTR-luciferase reporter, luminescence;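 active = inhibition above a set limit, derived from the sample mean plus 3 SD, cut at about 45% in these data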
b-catenin transl: modulators of beta-catenin nuclear translocation; HeLa beta-catenin nuclear translocation, immunofluorescence imaging; nuclear translocation activity, % at 5 µM; hit rate 0.3% among 190,000;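 active = nuclear translocation activity above 50% at 5 µM, with a well cell count of 50 or more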;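 also: per-cell ratio of nuclear to cytoplasmic median beta-catenin stain intensity; plate controls were DMSO negative control for no effect and GSK-3 inhibitor IX positive control for full effect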
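Test system: HeLa cells, endogenous beta-catenin; Compound: single 5 µM dose plus 0.02–20 µM confirmation series; Times: compound exposure 24 h at 37°C; Signal: fluorescence imaging of beta-catenin antibody stain plus DAPI; Read-out: % activation, nuclear-to-cytoplasmic median beta-catenin signal ratio per cell.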
Ba/F3 V617F tox: lowers viability of Ba/F3 cells expressing EpoR and JAK2V617F | inhibition, % at 5.6 µM | hit rate 1.1% among 220,000 | ATP luminescence;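 active = inhibition above the campaign mean plus 3 SD over all tested compounds, cut at about 24% in these data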;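 also: cytokine-independent growth of Ba/F3 cells driven by EpoR plus mutant JAK2; 0% = DMSO-treated cells and 100% = JAK inhibitor I control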
MT stabilize HCS: microtubule stabilization, imaging screen; HeLa tubulin immunostaining HCS, 24 h; share of cells brighter than vehicle mean+2SD; % tubulin-high responders, % at 10 µM; hit rate 0.83% among 200,000; AID 2205;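 active = plate Z-score above 3 for both tubulin-high and condensed-nucleus cell shares, with cell loss under 80%, at 10 µM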;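 also: anti alpha tubulin signal scored within the nucleus-defined area of each cell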
IEC-6 tox confirm: confirmation of cytotoxic compounds in rat IEC-6 intestinal epithelial cells; shares compounds with IEC-6 cytotox; IEC-6 rat intestinal epithelial viability, luminescence; inhibition, % at 5 µM; hit rate 63% among 1,900; AID 1907;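 also: 0% = vehicle and 100% = reference cytotoxic drug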
* = called active by the depositor; x = no result shown. Sampled rows, rich in hits. Any-hit rate of the full collection: about 2.2%. Rule as the data show it, unless noted: active = inhibition above about 22%; inactive = the rest.

SMILES | IEC-6 cytotox | BaF3 parental | APP 5UTR inh | b-catenin transl | Ba/F3 V617F tox | MT stabilize HCS | IEC-6 tox confirm
Nc1nonc1-n1nnc(C(=O)N/N=C/c2ccccc2Br)c1CN1CCCC1 | -2 | x | x | x | x | x | x
CCOc1ccccc1C1CC(=O)Nc2cc(C)c(C)cc21 (centres undefined) | 42* | x | x | x | x | x | 26*
Cc1ccccc1NNC(N)=S | 0 | 4 | -22 | 0 | -1 | 4 | x
COc1ccc(COc2cc(-c3cccc(OC)c3)nc3ccc(NC(C)=O)cc23)cc1 | 10 | 7 | 0 | x | 4 | 3 | x
O=C(NNC(=O)c1ccc(O)cc1O)c1ccc(-c2ccccc2)cc1 | 24* | x | x | x | x | x | 1
Cc1ccc(N2C(=O)CN(Cc3ccccc3)C2=S)cc1C | 1 | x | x | x | x | x | x
C/C(=N\NC(=O)c1n[nH]c2c1CCC2)c1cccs1 | 81* | 73* | x | -1 | 72* | x | 17
Cc1cc(C=O)c2c(c1)C=CC1(Oc3ccccc3C(=O)N1C)O2 (centres undefined) | 1 | 0 | 20 | x | -5 | 3 | x
O=C(Nc1ccccc1SCC1CSc2nc3ccccc3c(=O)n21)c1ccccc1 (centres undefined) | 50* | 4 | -5 | -4 | -1 | 0 | 32*
Cc1ccc(CNC(=S)Nc2ccc(NS(=O)(=O)c3ccc(C)cc3)cc2)cc1 | -5 | x | x | x | x | x | x
Cc1ccc(OCC(=O)Nc2ccc3c(c2)C(=O)NC3=O)cc1 | -4 | x | x | x | x | x | x
N#CCC(=O)N/N=C/c1c(-c2ccccc2)n(-c2ccccc2)c2ccccc12 | -2 | x | x | x | x | x | x
Cc1ccc(C(=O)Nc2ncc(Cc3ccccc3)s2)o1 | 51* | 79* | -205 | 2 | 81* | 2 | 40*
O=C(N/N=C/c1c[nH]c2ccccc12)c1[nH]c2ccc(Br)cc2c1-c1ccccc1 | 82* | 68* | 92* | 8 | 76* | 8 | 63*
COc1cc(/C=N/O)ccc1OCc1ccc(Cl)cc1 | -1 | 4 | -191 | 2 | -3 | 3 | x
COc1ccccc1NS(=O)(=O)c1ccc(-c2cnc(C3CC3)o2)cc1 | 84* | x | x | x | x | x | 55*
O=C(COc1ccc([N+](=O)[O-])cc1)Nc1ccc(C(=O)NCc2cccnc2)cc1 | 30* | 1 | -9 | x | 10 | 1 | -6
CCOC(=O)c1c(-c2ccccc2Cl)cn2ccccc12 | 3 | 8 | 9 | -1 | 4 | 2 | x
O=C(Cc1c(F)c(F)c(F)c(F)c1F)Nc1nc(-c2ccccc2)cs1 | -19 | x | x | x | x | x | x
CCCSc1nnc(Sc2nnnn2-c2ccccc2)s1 | 42* | 95* | 94* | -8 | 82* | 9 | 26*
CS(=O)(=O)c1ncc(Cl)c(C(=O)Nc2ccc3ccccc3c2)n1 | 24* | 52* | 96* | 0 | 83* | 2 | 21
C=CCN(CC(=O)NC1CCCC1)C(=O)C(=O)Nc1ccc2c(c1)OCCO2 | -5 | x | x | x | x | x | x
Cc1ccc(C(=O)Cn2c(C(=O)OCCO)cc3ccccc32)cc1 | 26* | x | x | x | x | x | 10
Cc1ccc(C(=O)c2cc([N+](=O)[O-])ccc2N2CCCCC2)cc1 | 89* | 76* | x | 72* | 80* | 9 | 65*
CNC[C@@H](Cc1ccccc1)NC[C@@H](CC1CCCCC1)NCCCc1ccccc1 | 102* | x | x | x | x | x | 71*
SMILES | IEC-6 cytotox | BaF3 parental | APP 5UTR inh | b-catenin transl | Ba/F3 V617F tox | MT stabilize HCS | IEC-6 tox confirm
COc1ccc(OC)c(NS(=O)(=O)c2ccc(N3CCCC3=O)cc2)c1 | 88* | 81* | 96* | 147* | 79* | 22* | 53*
CCN(CC)CCCNC(=O)c1cc2c(=O)n(CC)c3ccccc3c2s1 | 26* | x | x | x | x | x | 11
Cc1ccc(C)c(N(CC(=O)NCc2ccco2)C(=O)CNS(=O)(=O)c2ccccc2)c1 | -5 | x | x | x | x | x | x
Cc1oc(-c2ccccc2F)nc1CS(=O)CC(=O)NCc1ccc(F)cc1 (centres undefined) | 2 | x | x | x | x | x | x
COc1ccc(NS(=O)(=O)c2ccc(-c3cnc(C4CC4)o3)cc2)cc1OC | 50* | x | x | x | x | x | 39*
CN(CC(=O)Nc1ncn[nH]1)S(=O)(=O)c1ccc(Cl)cc1 | -6 | x | x | x | x | x | x
CCc1nnc(NC(=O)c2nc(S(=O)(=O)Cc3ccc(C)cc3)ncc2Cl)s1 | 50* | x | x | x | x | x | 18
COc1cc(C(=O)Nc2ccc(S(=O)(=O)N(C)c3ccccc3)cc2)cc(OC)c1OC | -1 | 4 | -3 | 1 | 3 | 2 | x
Cc1cccn2cc(COc3cccc([N+](=O)[O-])c3)nc12 | 2 | 10 | -22 | -2 | 6 | 2 | x
Cc1ccc(/C=N/NC(=O)c2c(C)nc3ccc(Br)cn23)cc1 | 69* | x | x | x | x | x | 45*
Cn1nc(CC(=O)N2CCN(c3ccccc3)CC2)c2ccccc2c1=O | 11 | 8 | -20 | x | 4 | 11 | x

High-throughput results as filed in PubChem BioAssay.
